Measurements taken from ChEMBL document CHEMBL1800004, “Discovery of 4-anilinofuro[2,3-b]quinoline derivatives as selective and orally active compounds against non-small-cell lung cancers” (J Med Chem, 2011).

Legend:
Assay type in all cases: functional
SF-268 [1] = assay: Anticancer activity against human SF268 cells assessed as cell growth at 4 ug/mL after 48 hrs by SRB assay relative to control; conditions: SF-268, 48 h, read-out: Activity
Procedure, shortened: (§1)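 Cells were inoculated and preincubated in microtiter plates. Compounds were dissolved in DMSO, diluted in culture medium, and tested at 20.0 and 4.0 μg/mL for 48 h. The end-point used sulforhodamine B protein staining, and growth was expressed as percent of untreated control cells.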

NCI-H460 [2] = assay: Anticancer activity against human NCI-H460 cells assessed as cell growth at 20 ug/mL after 48 hrs by SRB assay relative to control; conditions: NCI-H460, 48 h, read-out: Activity; procedure, shortened: as §1
NCI-H460 [3] = assay: Anticancer activity against human NCI-H460 cells assessed as cell growth at 4 ug/mL after 48 hrs by SRB assay relative to control; conditions: NCI-H460, 48 h, read-out: Activity; procedure, shortened: as §1
SF-268 [4] = assay: Anticancer activity against human SF268 cells assessed as cell growth at 20 ug/mL after 48 hrs by SRB assay relative to control; conditions: SF-268, 48 h, read-out: Activity; procedure, shortened: as §1
MCF7 [5] = assay: Anticancer activity against human MCF7 cells assessed as cell growth at 20 ug/mL after 48 hrs by SRB assay relative to control; conditions: MCF7, 48 h, read-out: Activity; procedure, shortened: as §1
MCF7 [6] = assay: Anticancer activity against human MCF7 cells assessed as cell growth at 4 ug/mL after 48 hrs by SRB assay relative to control; conditions: MCF7, 48 h, read-out: Activity; procedure, shortened: as §1

Row | SMILES | growth at 4 µg/mL (SF-268 [1]) [%] | growth at 20 µg/mL (NCI-H460 [2]) [%] | growth at 4 µg/mL (NCI-H460 [3]) [%] | growth at 20 µg/mL (SF-268 [4]) [%] | growth at 20 µg/mL (MCF7 [5]) [%] | growth at 4 µg/mL (MCF7 [6]) [%]
1 | COc1ccc2c(Nc3ccc(/C(C)=N/OCCCN)cc3)c3c(Cl)coc3nc2c1 | 109 | 8 | 91 | 48 | 3 | 101
2 | COc1ccc2c(Nc3ccc(C(N)=O)cc3)c3c(Cl)coc3nc2c1 | – | 77 | 96 | – | 66 | 90
3 | CNC(=O)c1ccc(Nc2c3ccc(OC)cc3nc3occ(Cl)c23)cc1 | 52 | 27 | 58 | 35 | 47 | 72
4 | COc1ccc2c(Nc3ccc(/C(C)=N/OCCN4CCOCC4)cc3)c3ccoc3nc2c1 | 110 | 44 | 96 | 92 | 25 | 76
5 | C/C(=N\OCCCN(C)C)c1ccc(Nc2c3ccccc3nc3occc23)cc1 | 62 | 7 | 52 | 0 | 22 | 84
6 | C/C(=N\OCCCN(C)C)c1ccc(Nc2c3ccccc3nc3occ(Cl)c23)cc1 | 66 | 1 | 52 | 1 | 1 | 61
7 | COc1ccc2c(Nc3ccc(C(=O)NCCO)cc3)c3c(Cl)coc3nc2c1 | 103 | 82 | 98 | 100 | 74 | 96
8 | COc1ccc2c(Nc3ccc(C(=O)NCCN(C)C)cc3)c3c(Cl)coc3nc2c1 | 119 | 60 | 112 | 68 | 44 | 97
9 | COc1ccc2c(Nc3ccc(C(=O)NCCCN(C)C)cc3)c3c(Cl)coc3nc2c1 | 94 | 36 | 92 | 71 | 72 | 91
10 | COc1ccc2c(Nc3ccc(/C(C)=N/OCCN(C)C)cc3)c3ccoc3nc2c1 | 91 | -1 | 75 | 1 | -1 | 67
11 | COc1ccc2c(Nc3ccc(/C(C)=N/OCCN4CCOCC4)cc3)c3c(Cl)coc3nc2c1 | 104 | 68 | 97 | 108 | 37 | 85
12 | NS(=O)(=O)c1ccc(Nc2c3ccccc3nc3occ(Cl)c23)cc1 | 98 | 79 | 86 | 96 | 90 | 91
13 | COc1ccc2c(Nc3ccc(/C(C)=N/OCCN4CCCC4)cc3)c3c(Cl)coc3nc2c1 | 102 | 5 | 53 | 5 | 1 | 55
14 | COc1ccc2c(Nc3ccc(/C(C)=N/OCCN4CCCCC4)cc3)c3ccoc3nc2c1 | 106 | 9 | 84 | 44 | 2 | 77
15 | C/C(=N\OCCN1CCCC1)c1ccc(Nc2c3ccccc3nc3occ(Cl)c23)cc1 | 86 | -1 | 69 | -3 | -2 | 86
16 | C/C(=N\OCCN1CCCCC1)c1ccc(Nc2c3ccccc3nc3occ(Cl)c23)cc1 | 120 | 3 | 101 | 31 | 26 | 121
17 | C/C(=N\OCCCCN1CCOCC1)c1ccc(Nc2c3ccccc3nc3occ(Cl)c23)cc1 | 115 | 3 | 91 | 3 | -3 | 75
18 | O=C(O)c1ccc(Nc2c3ccccc3nc3occ(Cl)c23)cc1 | 80 | 81 | 89 | 73 | 61 | 62

Row | SMILES | growth at 4 µg/mL (SF-268 [1]) [%] | growth at 20 µg/mL (NCI-H460 [2]) [%] | growth at 4 µg/mL (NCI-H460 [3]) [%] | growth at 20 µg/mL (SF-268 [4]) [%] | growth at 20 µg/mL (MCF7 [5]) [%] | growth at 4 µg/mL (MCF7 [6]) [%]
19 | C/C(=N\OCCN1CCOCC1)c1ccc(Nc2c3ccccc3nc3occc23)cc1 | 121 | 23 | 108 | 32 | 56 | 120
20 | COc1ccc2c(Nc3ccc(/C(C)=N/OCCCCN4CCOCC4)cc3)c3ccoc3nc2c1 | 110 | 21 | 89 | 44 | 75 | 83
21 | COc1ccc2c(Nc3ccc(/C(C)=N/OCCCN(C)C)cc3)c3ccoc3nc2c1 | 90 | 5 | 82 | 3 | 2 | 59
22 | NC(=O)c1ccc(Nc2c3ccccc3nc3occ(Cl)c23)cc1 | 97 | 97 | 97 | 97 | 92 | 93
23 | C/C(=N\OCCN1CCOCC1)c1ccc(Nc2c3ccccc3nc3occ(Cl)c23)cc1 | 121 | 16 | 107 | 32 | 54 | 112
24 | C/C(=N\OCCN1CCCC1)c1ccc(Nc2c3ccccc3nc3occc23)cc1 | 66 | 1 | 54 | -3 | 6 | 64
25 | C/C(=N\OCCN1CCCCC1)c1ccc(Nc2c3ccccc3nc3occc23)cc1 | 96 | -1 | 99 | -3 | 3 | 114
26 | C/C(=N\OCCCCN1CCOCC1)c1ccc(Nc2c3ccccc3nc3occc23)cc1 | 125 | -1 | 118 | 2 | -2 | 76
27 | C/C(=N\OCCN(C)C)c1ccc(Nc2c3ccccc3nc3occc23)cc1 | 81 | 0 | 94 | -5 | 0 | 59
28 | COc1ccc2c(Nc3ccc(S(N)(=O)=O)cc3)c3c(Cl)coc3nc2c1 | – | 17 | 97 | – | 33 | 90
29 | COc1ccc2c(Nc3ccc(/C(C)=N/OCCCCN4CCOCC4)cc3)c3c(Cl)coc3nc2c1 | 110 | 20 | 87 | 99 | 5 | 96
30 | C/C(=N\OCCN(C)C)c1ccc(Nc2c3ccccc3nc3occ(Cl)c23)cc1 | 71 | -1 | 68 | 2 | -3 | 70
31 | COc1ccc2c(Nc3ccc(/C(C)=N/OCCN(C)C)cc3)c3c(Cl)coc3nc2c1 | 102 | -1 | 74 | -1 | -2 | 51
32 | COc1ccc2c(Nc3ccc(/C(C)=N/OCCN4CCCCC4)cc3)c3c(Cl)coc3nc2c1 | 112 | 3 | 67 | 48 | -1 | 56
33 | COc1ccc2c(Nc3ccc(/C(C)=N/OCCCN)cc3)c3ccoc3nc2c1 | 103 | 16 | 105 | 56 | 18 | 100
34 | COc1ccc2c(Nc3ccc(/C(C)=N/OCCCN(C)C)cc3)c3c(Cl)coc3nc2c1 | 103 | 4 | 66 | 1 | 1 | 66
35 | COc1ccc2c(Nc3ccc(/C(C)=N/OCCN4CCCC4)cc3)c3ccoc3nc2c1 | 104 | 5 | 69 | 6 | 3 | 63
